Measured values taken from publication PMC10762718 (RSC Advances, 2024).

Columns and labels:
Type in all cases: cell-based
[1] = MTT cell viability assay, normal MCF-10A cells; details: human, MCF-10A normal mammary epithelial cells
Method in brief: (§1)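 Normal mammary epithelial MCF-10A cells were exposed to test compound at 25, 50 and 100 μM for 72 h. Cells were then given MTT after medium removal, 3 h at 37 °C in CO2. Formazan was dissolved in DMSO and absorbance read at 595 nm. Viability is expressed as percent of untreated control cells.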

[2] = test system: normal mammary epithelial MCF-10A cells; assay: MTT cell viability assay, normal MCF-10A cells; details: tested at 25, 50 and 100 μM
Method in brief: as §1

[3] = test system: MCF-7 breast cancer cells; assay: MTT cell viability assay, MCF-7; details: Homo sapiens; for inhibition at 25 µM: MCF7; for IC50: MCF7, 72 h, read-out: IC50 against MCF-7 breast cancer cells line
Method in brief: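 After medium removal, MTT was added for 3 h at 37 °C in CO2, formazan dissolved in DMSO and absorbance read at 595 nm. Viability is relative to untreated cells, triplicates, n = 3, ±SD. IC50 comes from plotting percent viability against concentration.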

MDA-MB-453 cells = assay: MTT cell viability assay, MDA-MB-453; details: for IC50 against MDA-MB-453 cells: tested at 1, 10 and 25 μM
Method in brief: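 MDA-MB-453 (HER2-positive) cells were exposed to test compound at 1, 10 and 25 μM for 72 h. After medium removal, MTT was added for 3 h at 37 °C in CO2. Formazan was dissolved in DMSO and absorbance read at 595 nm. Percent viable cells are relative to untreated control cells.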

[4] = test system: MDA-MB-231 (human breast cancer) cells; assay: MTT cell viability assay, MDA-MB-231; details: for inhibition at 25 µM: MDA-MB-231
Method in brief: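 MDA-MB-231 cells were grown as a monolayer in DMEM with 10% heat-inactivated FBS and 1% penicillin-streptomycin at 37 °C in humidified CO2, subcultured every third day with trypsin-EDTA, and used before passage 8. Cells were exposed 72 h to 10, 25 and 50 μM. Medium was removed, MTT added for 3 h at 37 °C, formazan dissolved in DMSO and read at 595 nm. Viability is relative to untreated control, triplicates, ±SD. IC50 comes from the viability-versus-concentration plot.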

[5] = MCF7, read-out: Cell viability (%) ±SD
[6] = Homo sapiens, MDA-MB-453, read-out: Cell viability (%) ±SD
[7] = MDA-MB-231, 72 h, read-out: Cell viability (%) ±SD

| Compound | viability at 72 h, 25 µM [1] | viability at 72 h, 50 µM [1] | viability at 72 h, 100 µM [1] | growth inhibitory activity against normal breast epithelial cell (MCF-10A) [2] | inhibition at 25 µM [3] | IC50 [3] | viability at 1 µM [3, 5] | viability at 10 µM [3, 5] | viability at 25 µM [3, 5] | viability at 1 µM (MDA-MB-453 cells; [6]) | viability at 10 µM (MDA-MB-453 cells; [6]) | viability at 25 µM (MDA-MB-453 cells; [6]) | IC50 against MDA-MB-453 cells (MDA-MB-453 cells) | inhibition at 25 µM [4] | viability at 10 µM [4, 7] | viability at 25 µM [4, 7] | viability at 50 µM [4, 7] | other results |
| --- | --- | --- | --- | --- | --- | --- | --- | --- | --- | --- | --- | --- | --- | --- | --- | --- | --- | --- |
| COc1ccc(-c2cc(=O)n3c(ccn3Cc3cn([C@H]4O[C@@H](COC(C)=O)[C@H](OC(C)=O)[C@@H](OC(C)=O)[C@@H]4OC(C)=O)nn3)n2)cc1 (stereo in doubt) [Compound 23, (2S,3S,4R,5S,6S)-2-(Acetoxymethyl)-6-(4-((5-(4-methoxyphenyl)-7-oxopyrazolo[1,5-a]pyrimidin-1(7H)-yl)methyl)-1H-1,2,3-triazol-1-yl)tetrahydro-2H-pyran-3,4,5-triyl triacetate] | 88.6 ± 1.5% | 86.3 ± 2.9% | 84.2 ± 3% | none of these compounds did have any growth inhibitory activity | ~50% | 9.24 µM | 66.7 ± 1.18% | 40.3 ± 3.6% | 31.7 ± 4% | 80.6 ± 8% | 88.4 ± 5.4% | 77.1 ± 5.7% | did not reach up to IC50 value | ~50% | 65.1 ± 8.53% | 49 ± 9.19% | 34.3 ± 5.29% | – |
| CC(=O)OC[C@@H]1O[C@H](n2cc(Cn3ccc4nc(-c5ccc(F)cc5)cc(=O)n43)nn2)[C@@H](OC(C)=O)[C@H](OC(C)=O)[C@H]1OC(C)=O (stereo in doubt) [Compound 26, (2S,3S,4R,5S,6S)-2-(Acetoxymethyl)-6-(4-((5-(4-fluorophenyl)-7-oxopyrazolo[1,5-a]pyrimidin-1(7H)-yl)methyl)-1H-1,2,3-triazol-1-yl)tetrahydro-2H-pyran-3,4,5-triyl triacetate] | 87.8 ± 2.8% | 85.6 ± 0.7% | 82 ± 1.5% | none of these compounds did have any growth inhibitory activity | ~50% | 26.6 µM | 80 ± 4.5% | 65.8 ± 1.8% | 52.8 ± 3% | 87.8 ± 3.2% | 84.2 ± 11.5% | 66.3 ± 5.8% | did not reach up to IC50 value | ~50% | 76.6 ± 9.76% | 60 ± 8.47% | 54.6 ± 5.61% | – |
| CC(=O)OC[C@@H]1O[C@H](n2cc(Cn3ccc4nc(-c5ccc6c(c5)OCO6)cc(=O)n43)nn2)[C@@H](OC(C)=O)[C@H](OC(C)=O)[C@H]1OC(C)=O (stereo in doubt) [Compound 30, (2S,3S,4R,5S,6S)-2-(Acetoxymethyl)-6-(4-((5-(benzo[d][1,3]dioxol-5-yl)-7-oxopyrazolo[1,5-a]pyrimidin-1(7H)-yl)methyl)-1H-1,2,3-triazol-1-yl)tetrahydro-2H-pyran-3,4,5-triyl triacetate] | 86.8 ± 5.3% | 84.8 ± 3% | 78.5 ± 3.4% | none of these compounds did have any growth inhibitory activity | ~50% | 18.5 µM | 78.2 ± 2.6% | 57.7 ± 2.4% | 42.3 ± 7.6% | 99.2 ± 8.1% | 74.8 ± 1.5% | 61.4 ± 3.2% | did not reach up to IC50 value | ~50% | 86.6 ± 3.36% | 55.2 ± 7.06% | 42.8 ± 5.04% | – |
| CC(=O)OC[C@@H]1O[C@H](n2cc(Cn3ccc4nc(-c5ccc(Br)cc5)cc(=O)n43)nn2)[C@@H](OC(C)=O)[C@H](OC(C)=O)[C@@H]1OC(C)=O (stereo in doubt) [Compound 33, (2S,3R,4R,5S,6S)-2-(Acetoxymethyl)-6-(4-((5-(4-bromophenyl)-7-oxopyrazolo[1,5-a]pyrimidin-1(7H)-yl)methyl)-1H-1,2,3-triazol-1-yl)tetrahydro-2H-pyran-3,4,5-triyl triacetate] | 99.6 ± 2.2% | 87.6 ± 1.7% | 81.4 ± 2.6% | none of these compounds did have any growth inhibitory activity | ~50% | 7.32 µM | 67 ± 4.7% | 35 ± 2.5% | 25 ± 2.9% | 88.8 ± 5.2% | 78.3 ± 4.7% | 67.6 ± 5.3% | did not reach up to IC50 value | ~50% | 66.7 ± 8.23% | 63.3 ± 6.32% | 47 ± 4.91% | – |
| CC(=O)OC[C@H]1O[C@H](n2cc(Cn3ccc4nc(-c5ccc(C(F)(F)F)cc5)cc(=O)n43)nn2)[C@@H](OC(C)=O)[C@@H](OC(C)=O)[C@@H]1OC(C)=O [Compound 45, (2R,3R,4S,5S,6S)-2-(Acetoxymethyl)-6-(4-((7-oxo-5-(4-(trifluoromethyl)phenyl)pyrazolo[1,5-a]pyrimidin-1(7H)-yl)methyl)-1H-1,2,3-triazol-1-yl)tetrahydro-2H-pyran-3,4,5-triyl triacetate] | – | – | – | – | – | – | – | – | – | – | – | – | – | – | 96.8 ± 5.85% | 91.1 ± 6% | 87 ± 1.1% | – |
| CC(=O)OC[C@H]1O[C@H](n2cc(Cn3ccc4nc(-c5ccc(C(C)C)cc5)cc(=O)n43)nn2)[C@@H](OC(C)=O)[C@@H](OC(C)=O)[C@@H]1OC(C)=O [Compound 46, (2R,3R,4S,5S,6S)-2-(Acetoxymethyl)-6-(4-((5-(4-isopropylphenyl)-7-oxopyrazolo[1,5-a]pyrimidin-1(7H)-yl)methyl)-1H-1,2,3-triazol-1-yl)tetrahydro-2H-pyran-3,4,5-triyl triacetate] | – | – | – | – | – | – | – | – | – | – | – | – | – | – | 80.6 ± 4.7% | 75.5 ± 4.44% | 83.5 ± 7.27% | – |
| CC(=O)OC[C@H]1O[C@H](n2cc(Cn3ccc4nc(-c5ccc6ccccc6c5)cc(=O)n43)nn2)[C@@H](OC(C)=O)[C@@H](OC(C)=O)[C@@H]1OC(C)=O [Compound 47, (2R,3R,4S,5S,6S)-2-(Acetoxymethyl)-6-(4-((5-(naphthalen-2-yl)-7-oxopyrazolo[1,5-a]pyrimidin-1(7H)-yl)methyl)-1H-1,2,3-triazol-1-yl)tetrahydro-2H-pyran-3,4,5-triyl triacetate] | – | – | – | – | – | – | – | – | – | – | – | – | – | – | 102 ± 9.28% | 89.8 ± 2.22% | 81.5 ± 5.45% | – |
| CC(=O)OC[C@H]1O[C@H](n2cc(Cn3ccc4nc(-c5ccc6c(c5)OCO6)cc(=O)n43)nn2)[C@@H](OC(C)=O)[C@@H](OC(C)=O)[C@@H]1OC(C)=O [Compound 48, (2R,3R,4S,5S,6S)-2-(Acetoxymethyl)-6-(4-((5-(benzo[d][1,3]dioxol-5-yl)-7-oxopyrazolo[1,5-a]pyrimidin-1(7H)-yl)methyl)-1H-1,2,3-triazol-1-yl)tetrahydro-2H-pyran-3,4,5-triyl triacetate] | – | – | – | – | – | – | – | – | – | – | – | – | – | – | 96.5 ± 4.91% | 93.3 ± 3.6% | 92.9 ± 9.08% | – |
| CC1=CC(=O)c2ccccc2C1=O [Menadione, menadione, reference compound] | – | – | – | – | – | – | – | – | – | – | – | – | – | – | – | – | – | viability at 20 µM [4, 7]: 23.8 ± 5.7% |
| COCCn1c2c([n+](Cc3cnccn3)c1C)C(=O)c1ccccc1C2=O [YM155, reference compound] | – | – | – | – | – | – | – | – | – | – | – | – | – | – | – | – | – | viability at 72 h, 0.02 µM [1]: 39.2 ± 1.6%; viability at 0.02 µM [3, 5]: 31.2 ± 1.7%; viability at 0.02 µM (MDA-MB-453 cells; [6]): 36.2 ± 1.5%; viability at 0.02 µM [4, 7]: 23.4 ± 3.13% |
